Assay results taken from ChEMBL document CHEMBL4330069, “Boosting the efficacy of anti-MRSA β-lactam antibiotics via an easily accessible, non-cytotoxic and orally bioavailable FtsZ inhibitor” (Eur J Med Chem, 2019).
Values after ≈ are worked out from the molar mass of the structure shown.

Assays:
Assay type in all cases: functional
[1] = system: Staphylococcus aureus; assay: Synergistic antibacterial activity against multidrug-resistant Staphylococcus aureus isolate 2224 assessed as fractional Inhibitory concentration index in presence of cefuroxime by broth microdilution assay
Procedure, shortened: (§1)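 CLSI broth microdilution run on clinical MRSA isolates with each β-lactam alone, the test agent alone, and the two combined; agents dissolved in DMSO. Growth inhibition was read by eye. FIC index = FIC(compound) + FIC(β-lactam), where each FIC is the MIC in combination divided by the MIC alone. An index ≤0.5 was taken as synergy.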

[2] = system: Staphylococcus aureus; assay: Synergistic antibacterial activity against multidrug-resistant Staphylococcus aureus isolate 2901 assessed as fractional Inhibitory concentration index in presence of methicillin by broth microdilution assay
[3] = system: Staphylococcus aureus; assay: Synergistic antibacterial activity against multidrug-resistant Staphylococcus aureus isolate 200 assessed as fractional Inhibitory concentration index in presence of amoxicillin by broth microdilution assay; procedure, shortened: as §1
[4] = system: Staphylococcus aureus; assay: Synergistic antibacterial activity against multidrug-resistant Staphylococcus aureus isolate 358 in presence of cefuroxime by broth microdilution assay
[5] = system: Staphylococcus aureus; assay: Synergistic antibacterial activity against multidrug-resistant Staphylococcus aureus isolate 3411 in presence of cefuroxime by broth microdilution assay
[6] = system: Staphylococcus aureus; assay: Synergistic antibacterial activity against multidrug-resistant Staphylococcus aureus isolate 3411 in presence of meropenem by broth microdilution assay
[7] = system: Staphylococcus aureus; assay: Synergistic antibacterial activity against multidrug-resistant Staphylococcus aureus isolate 2919 assessed as fractional Inhibitory concentration index in presence of methicillin by broth microdilution assay
[8] = system: Staphylococcus aureus; assay: Synergistic antibacterial activity against multidrug-resistant Staphylococcus aureus isolate 3411 in presence of amoxicillin by broth microdilution assay
Procedure, shortened: (§2)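 CLSI broth microdilution on clinical MRSA isolates. MICs were measured for the β-lactam alone, the test agent alone and the two combined. Compounds were dissolved in DMSO, and growth inhibition was scored by eye. FIC index is the sum, over both agents, of MIC in combination divided by MIC alone. An FIC index ≤0.5 was taken as synergy.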

[9] = system: Staphylococcus aureus; assay: Synergistic antibacterial activity against multidrug-resistant Staphylococcus aureus isolate 3267 in presence of methicillin by broth microdilution assay; procedure, shortened: as §2
[10] = system: Staphylococcus aureus; assay: Synergistic antibacterial activity against multidrug-resistant Staphylococcus aureus isolate 2490 in presence of meropenem by broth microdilution assay
Procedure, shortened: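 Clinical MRSA isolate panel; compound and β-lactam tested alone and in combination by CLSI broth microdilution, compounds dissolved in DMSO, growth inhibition scored by eye, run in duplicate. FIC index = FIC(compound) + FIC(drug), each the MIC in combination divided by the MIC alone; an index ≤ 0.5 was called synergy.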

[11] = system: Staphylococcus aureus; assay: Synergistic antibacterial activity against multidrug-resistant Staphylococcus aureus isolate 774 in presence of cefuroxime by broth microdilution assay
[12] = system: Staphylococcus aureus; assay: Synergistic antibacterial activity against multidrug-resistant Staphylococcus aureus isolate 3580 in presence of cefuroxime by broth microdilution assay
[13] = system: Staphylococcus aureus; assay: Synergistic antibacterial activity against multidrug-resistant Staphylococcus aureus isolate 2919 assessed as fractional Inhibitory concentration index in presence of amoxicillin by broth microdilution assay
[14] = system: Staphylococcus aureus; assay: Synergistic antibacterial activity against multidrug-resistant Staphylococcus aureus isolate 774 in presence of methicillin by broth microdilution assay
[15] = system: Staphylococcus aureus; assay: Synergistic antibacterial activity against multidrug-resistant Staphylococcus aureus isolate 2490 assessed as fractional Inhibitory concentration index in presence of amoxicillin by broth microdilution assay; procedure, shortened: as §1
[16] = system: Staphylococcus aureus; assay: Synergistic antibacterial activity against multidrug-resistant Staphylococcus aureus isolate 1717 assessed as fractional Inhibitory concentration index in presence of amoxicillin by broth microdilution assay; procedure, shortened: as §1
[17] = system: Staphylococcus aureus; assay: Synergistic antibacterial activity against multidrug-resistant Staphylococcus aureus isolate 1717 assessed as fractional Inhibitory concentration index in presence of methicillin by broth microdilution assay; procedure, shortened: as §1
[18] = system: Staphylococcus aureus; assay: Synergistic antibacterial activity against multidrug-resistant Staphylococcus aureus isolate 2895 in presence of methicillin by broth microdilution assay; procedure, shortened: as §2
[19] = system: Staphylococcus aureus; assay: Synergistic antibacterial activity against multidrug-resistant Staphylococcus aureus isolate 254 in presence of meropenem by broth microdilution assay; procedure, shortened: as §2
[20] = system: Staphylococcus aureus; assay: Synergistic antibacterial activity against multidrug-resistant Staphylococcus aureus isolate 256 assessed as fractional Inhibitory concentration index in presence of meropenem by broth microdilution assay
[21] = system: Staphylococcus aureus; assay: Synergistic antibacterial activity against multidrug-resistant Staphylococcus aureus isolate 358 in presence of methicillin by broth microdilution assay
[22] = system: Staphylococcus aureus; assay: Synergistic antibacterial activity against multidrug-resistant Staphylococcus aureus isolate 254 assessed as fractional Inhibitory concentration index in presence of cloxacillin by broth microdilution assay
[23] = system: Staphylococcus aureus; assay: Synergistic antibacterial activity against multidrug-resistant Staphylococcus aureus isolate 358 in presence of meropenem by broth microdilution assay
[24] = system: Staphylococcus aureus; assay: Synergistic antibacterial activity against multidrug-resistant Staphylococcus aureus isolate 200 assessed as fractional Inhibitory concentration index in presence of meropenem by broth microdilution assay; procedure, shortened: as §1
[25] = system: Staphylococcus aureus; assay: Synergistic antibacterial activity against multidrug-resistant Staphylococcus aureus isolate 2901 assessed as fractional Inhibitory concentration index in presence of amoxicillin by broth microdilution assay
[26] = system: Staphylococcus aureus; assay: Antibacterial activity against multidrug-resistant Staphylococcus aureus isolate 3589 by broth microdilution assay
Procedure, shortened: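 Broth microdilution MIC per CLSI guidelines against clinical MRSA isolates, for β-lactams and test compound alone and in combination. Compounds were dissolved in DMSO. Growth was read by eye, in duplicate. FIC index = FIC(compound) + FIC(drug); synergy defined as FIC index ≤0.5.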

[27] = system: Staphylococcus aureus; assay: Synergistic antibacterial activity against multidrug-resistant Staphylococcus aureus isolate 2224 assessed as fractional Inhibitory concentration index in presence of meropenem by broth microdilution assay; procedure, shortened: as §1
[28] = system: Staphylococcus aureus; assay: Synergistic antibacterial activity against multidrug-resistant Staphylococcus aureus isolate 757 in presence of methicillin by broth microdilution assay
[29] = system: Staphylococcus aureus; assay: Synergistic antibacterial activity against multidrug-resistant Staphylococcus aureus isolate 757 in presence of amoxicillin by broth microdilution assay
[30] = system: Staphylococcus aureus; assay: Synergistic antibacterial activity against multidrug-resistant Staphylococcus aureus isolate 2901 assessed as fractional Inhibitory concentration index in presence of meropenem by broth microdilution assay
[31] = system: Staphylococcus aureus; assay: Synergistic antibacterial activity against multidrug-resistant Staphylococcus aureus isolate 3589 in presence of amoxicillin by broth microdilution assay
[32] = system: Staphylococcus aureus; assay: Synergistic antibacterial activity against multidrug-resistant Staphylococcus aureus isolate 231 assessed as fractional Inhibitory concentration index in presence of cloxacillin by broth microdilution assay; procedure, shortened: as §1
[33] = system: Staphylococcus aureus; assay: Synergistic antibacterial activity against multidrug-resistant Staphylococcus aureus isolate 3332 assessed as fractional Inhibitory concentration index in presence of cloxacillin by broth microdilution assay
[34] = system: Staphylococcus aureus; assay: Synergistic antibacterial activity against multidrug-resistant Staphylococcus aureus isolate 2516 in presence of meropenem by broth microdilution assay; procedure, shortened: as §2
[35] = system: Staphylococcus aureus; assay: Synergistic antibacterial activity against multidrug-resistant Staphylococcus aureus isolate 1402 assessed as fractional Inhibitory concentration index in presence of cloxacillin by broth microdilution assay; procedure, shortened: as §1
[36] = system: Staphylococcus aureus; assay: Synergistic antibacterial activity against multidrug-resistant Staphylococcus aureus isolate 256 assessed as fractional Inhibitory concentration index in presence of methicillin by broth microdilution assay
[37] = system: Escherichia coli; assay: Antibacterial activity against Escherichia coli ATCC 25922 by broth microdilution assay
Procedure, shortened: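 Broth microdilution per CLSI guidelines; compounds dissolved in DMSO; single agents tested; growth inhibition read by eye; run in duplicate (table footnote states at least triplicates).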

Structure (SMILES): CCCCCCCCCNc1ccc(F)c(C(N)=O)c1F
- fractional inhibitory concentration index (FICI) [1]: 0.3
- fractional inhibitory concentration index (FICI) [2]: 0
- fractional inhibitory concentration index (FICI) [3]: 0
- MIC [4]: 2 µg/mL
- MIC [5]: 2 µg/mL
- MIC [6]: 4 µg/mL
- fractional inhibitory concentration index (FICI) [7]: 0.4
- MIC [8]: 4 µg/mL
- MIC [9]: 4 µg/mL
- MIC [10]: 4 µg/mL
- MIC [11]: 2 µg/mL
- MIC [12]: 2 µg/mL
- fractional inhibitory concentration index (FICI) [13]: 0.5
- MIC [14]: 4 µg/mL
- fractional inhibitory concentration index (FICI) [15]: 0.6
- fractional inhibitory concentration index (FICI) [16]: 1.1
- fractional inhibitory concentration index (FICI) [17]: 1.1
- MIC [18]: 4 µg/mL
- MIC [19]: 8 µg/mL
- fractional inhibitory concentration index (FICI) [20]: 4
- MIC [21]: 2 µg/mL
- fractional inhibitory concentration index (FICI) [22]: 0.2
- MIC [23]: 16 µg/mL
- fractional inhibitory concentration index (FICI) [24]: 8
- fractional inhibitory concentration index (FICI) [25]: 0.1
- MIC [26]: 8 µg/mL (≈ 26.8 µM)
- fractional inhibitory concentration index (FICI) [27]: 4
- MIC [28]: 4 µg/mL
- MIC [29]: 2 µg/mL
- fractional inhibitory concentration index (FICI) [30]: 4
- MIC [31]: 8 µg/mL
- fractional inhibitory concentration index (FICI) [32]: 0.3
- fractional inhibitory concentration index (FICI) [33]: 0.4
- MIC [34]: 4 µg/mL
- fractional inhibitory concentration index (FICI) [35]: 0.8
- fractional inhibitory concentration index (FICI) [36]: 0
- MIC [37]: > 64 µg/mL
